This note sets out measurements from ChEMBL document CHEMBL4017482, “4-Connected azabicyclo[5.3.0]decane Smac mimetics-Zn2+ chelators as dual action antitumoral agents” (Bioorg Med Chem Lett, 2017).

The structures appear in SMILES notation. Activity calls are given as the source filed them. The calls are words filed in the database; no cut-off is given here.

For assay [1], the target named is E3 ubiquitin-protein ligase XIAP (Homo sapiens) (UniProt P98170). In words: Induction of XIAP degradation in smac mimetic-sensitive human MDA-MB-231 cells at 5 uM measured after 24 hrs by Western blot analysis. Background: A western blot detects proteins with antibodies after separation by electrophoresis.
Assay [2] has the same target. The assay can be described thus: Induction of XIAP degradation in smac mimetic-resistant human MDA-MB-453 cells at 5 uM measured after 24 hrs by Western blot analysis.
Assay [3] deals with MDA-MB-231. In words: Induction of apoptosis in smac mimetic-sensitive human MDA-MB-231 cells assessed as increase in cleaved casapse-3 at 5 uM measured after 24 hrs by Western blot analysis. The format is functional, cell-based.
A short description of assay [4]: Metal chelating activity of compound assessed as 1:1 stoichiometry for compound-Zn2+ complex at 50 uM measured after 15 mins by spectrofluorimetric method. The format is functional. The method, boiled down: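 Compounds were titrated with Zn2+, and chelation was followed by fluorescence spectroscopy.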
For assay [5], the system named is MDA-MB-231. In words: Induction of apoptosis in smac mimetic-sensitive human MDA-MB-231 cells assessed as increase in cleaved PARP level at 5 uM measured after 24 hrs by Western blot analysis. The class given is functional, cell-based.
Assay [6] has as its system MDA-MB-453. The assay can be described thus: Induction of apoptosis in smac mimetic-resistant human MDA-MB-453 cells assessed as increase in cleaved casapse-3 at 5 uM measured after 24 hrs by Western blot analysis. The class given is functional, cell-based.
The subject of assay [7] is MDA-MB-453. In words: Induction of apoptosis in smac mimetic-resistant human MDA-MB-453 cells assessed as increase in cleaved PARP level at 5 uM measured after 24 hrs by Western blot analysis. The format is functional, cell-based.
In assay [8] the test system is MDA-MB-231. The assay can be described thus: Cytotoxicity against human smac mimetic-sensitive human MDA-MB-231 cells after 24 hrs by CellTiter-Glo assay. The note with it: MDA-MB-231, 24 h. For orientation: ATP-based viability assays read luminescence as a measure of living cells.
Assay [9] has as its system MDA-MB-453. In words: Cytotoxicity against human smac mimetic-sensitive human MDA-MB-453 cells after 24 hrs by CellTiter-Glo assay. The note with it: MDA-MB-453, 24 h.

Chain of E3 ubiquitin-protein ligase XIAP (Homo sapiens) (P98170 whole entry): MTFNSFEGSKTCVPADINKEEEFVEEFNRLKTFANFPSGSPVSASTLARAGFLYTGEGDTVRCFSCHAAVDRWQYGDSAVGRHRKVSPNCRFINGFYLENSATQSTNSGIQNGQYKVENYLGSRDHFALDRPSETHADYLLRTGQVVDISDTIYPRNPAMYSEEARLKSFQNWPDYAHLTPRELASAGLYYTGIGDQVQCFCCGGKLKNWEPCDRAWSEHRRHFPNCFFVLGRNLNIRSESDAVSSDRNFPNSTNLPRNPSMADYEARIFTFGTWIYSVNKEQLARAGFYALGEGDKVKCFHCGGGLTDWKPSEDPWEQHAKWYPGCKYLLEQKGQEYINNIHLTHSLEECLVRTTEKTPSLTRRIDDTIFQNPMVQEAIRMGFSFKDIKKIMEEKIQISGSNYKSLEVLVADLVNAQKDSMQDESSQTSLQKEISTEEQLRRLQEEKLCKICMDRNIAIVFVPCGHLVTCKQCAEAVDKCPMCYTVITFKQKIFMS

Turning to `CC[C@H](NC)C(=O)N[C@@H]1C(=O)N2[C@@H](CC[C@@H]1CNC(=O)c1ccccc1)CC[C@H]2C(=O)N[C@H](C(=O)NCCN(Cc1ccccn1)Cc1ccccn1)c1ccccc1`, the result in assay [1] and in [2] was inactive.
Broadly, the IC50 is the concentration that gives 50% inhibition. A high value points to lower potency. With `CC[C@H](NC)C(=O)N[C@@H]1C(=O)N2[C@@H](CC[C@@H]1CNC(=O)CN(Cc1ccccn1)Cc1ccccn1)CC[C@H]2C(=O)NC(c1ccccc1)c1ccccc1`, the result (in the assay with MDA-MB-231 [3]; in [4]; with MDA-MB-231 [5]) was Active. Also, the outcome (in [1]; in the assay on MDA-MB-453 [6]; in the assay with MDA-MB-453 [7]) was inactive. Moreover, the IC50 in the assay on MDA-MB-231 [8] is 6.5 µM; in the assay on MDA-MB-453 [9], above 25 µM.
With `CC[C@H](NC)C(=O)N[C@@H]1C(=O)N2[C@@H](CC[C@@H]1CNC(=O)c1ccccc1)CC[C@H]2C(=O)NC(c1ccccc1)c1ccccc1`, the outcome with MDA-MB-231 [3] and in the assay with MDA-MB-231 [5] was Active. Further, the outcome in assay [1] and in assay [2] was inactive. Further, the IC50 was 4.1 µM with MDA-MB-231 [8] and above 25 µM in the assay on MDA-MB-453 [9].
With `CC[C@H](NC)C(=O)N[C@@H]1C(=O)N2[C@@H](CC[C@@H]1CNC(=O)CCCCCCCCCCNC(=O)CN(Cc1ccccn1)Cc1ccccn1)CC[C@H]2C(=O)NC(c1ccccc1)c1ccccc1`, the outcome (with MDA-MB-231 [3]; in assay [4]; with MDA-MB-231 [5]; in assay [1]) was Active. For the same compound, the outcome (in assay [2]; in the assay with MDA-MB-453 [6]; in the assay with MDA-MB-453 [7]) was inactive. Further, the values for the IC50 with MDA-MB-231 [8] and in the assay with MDA-MB-453 [9] were 0.97 µM and above 25 µM, respectively.
`CC[C@H](NC)C(=O)N[C@@H]1C(=O)N2[C@@H](CC[C@@H]1CNC(=O)COCCOCCNC(=O)CN(Cc1ccccn1)Cc1ccccn1)CC[C@H]2C(=O)NC(c1ccccc1)c1ccccc1`: the outcome (with MDA-MB-231 [3]; in the assay on MDA-MB-231 [5]; in assay [1]; with MDA-MB-453 [6]; in the assay with MDA-MB-453 [7]) was inactive. Also, the result in [4] and in assay [2] was Active. Also, the IC50 in the assay with MDA-MB-231 [8] and in the assay on MDA-MB-453 [9] was above 25 µM throughout.
Take `CC[C@H](NC)C(=O)N[C@@H]1C(=O)N2[C@@H](CC[C@@H]1CNC(=O)CCNC(=O)CN(Cc1ccccn1)Cc1ccccn1)CC[C@H]2C(=O)NC(c1ccccc1)c1ccccc1`: the result (in the assay with MDA-MB-231 [3]; with MDA-MB-231 [5]; in [1]; with MDA-MB-453 [6]; in the assay with MDA-MB-453 [7]) was inactive. In addition, the outcome in assay [4] was Active. Also, the IC50 in the assay on MDA-MB-231 [8] and in the assay on MDA-MB-453 [9] was above 25 µM each time.
